Measurements of several laboratories.
Each line is one published result; the experiments were not run side by side.
Medium: plasma

| SMILES | species | route | dose | notes | measurement | result |
| --- | --- | --- | --- | --- | --- | --- |
| COc1ccc(F)cc1C(=O)NCc1ccc(-c2nn([C@@H](C)C(F)(F)F)c(N)c2C(N)=O)cc1 | human | oral | 200 mg | single dose, fasted | AUC(0-inf) | 90200 ng·h/mL |
| CC(=O)N(C)[C@H]1CCN(C(=O)c2cnc3c(c2)C[C@](C)(c2ccc(F)cc2)N3)C1 | male human | oral | 30 mg | multiple doses, once daily | AUC(0-inf) | 3.99 µM·h |
| O=C(COc1ccc(Cl)cc1)NC12CC(c3nnc([C@H]4C[C@@H](OC(F)(F)F)C4)o3)(C1)C2 | human | oral | 45 mg | multiple doses, once daily, steady state, healthy volunteers | AUC | 36.5 µM·h |
| C=CC(=O)NC1CCN(c2ncc3ncnc(Nc4ccc(Oc5ccc6c(c5)ncn6C)c(C)c4)c3n2)CC1 | male human | intravenous | 100 µg | single dose, healthy volunteers | AUC(0-inf) | 0.00269 µM·h |
| COc1ccc(-c2c(Nc3ccccn3)[nH]c3c(C4=CCCCC4)c(-c4ccccc4)nn3c2=O)cc1 | human | oral | 200 mg once daily | multiple doses, steady state, patients | AUC(0-t) | 108000 ng·h/mL |
| COc1ccc2c(c1)CN(C(=O)CCN1CCC(Cc3ccccc3)CC1)CC[S@@+]2[O-] | male human | intravenous | 0.05 mg/kg | healthy volunteers | AUC(0-inf) | 250 ng·h/mL |
| OC[C@H]1O[C@@H](c2cc(Cc3ccc(C4CC4)cc3)c(Cl)c3c2CCO3)[C@H](O)[C@@H](O)[C@@H]1O | human | oral | 0.3 mg | single dose, fed | AUC(0-inf) | 31 ng·h/mL |
| CC(C)n1c(C2CCNCC2)nc2c([N+](=O)[O-])c(Br)c(Br)cc21 | human | oral | 75 mg | patients | AUC(0-t) | 288 ng·h/mL |
